pEC50, pIC50: −log10 of the molar value. Activity calls are given as the source filed them. No cut-off for these calls is given here.
Columns and labels:
[1] = molecular target: Dihydroorotate dehydrogenase (quinone), mitochondrial (Homo sapiens, UniProt Q02127); assay: Inhibition of human DHODH
Outline: (§1)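 Truncated soluble enzyme expressed in E. coli and purified. DCIP (0.12 mM) reduction followed at 600 nm with 5-10 nM enzyme, 0.2 mM L-dihydroorotate and 0.02 mM CoQD in 100 mM HEPES pH 8.0, 150 mM NaCl, 10% glycerol, 0.1% Triton, 20 °C. Triplicate points per concentration; IC50 fitted.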

Plasmodium berghei [2] = assay: Inhibition of Plasmodium berghei ANKA DHODH; outline: as §1
[3] = molecular target: T1, Dihydroorotate dehydrogenase (Plasmodium falciparum, UniProt Q54A96); assay: Inhibition of Plasmodium falciparum DHODH
T1 sequence (Q54A96 whole entry): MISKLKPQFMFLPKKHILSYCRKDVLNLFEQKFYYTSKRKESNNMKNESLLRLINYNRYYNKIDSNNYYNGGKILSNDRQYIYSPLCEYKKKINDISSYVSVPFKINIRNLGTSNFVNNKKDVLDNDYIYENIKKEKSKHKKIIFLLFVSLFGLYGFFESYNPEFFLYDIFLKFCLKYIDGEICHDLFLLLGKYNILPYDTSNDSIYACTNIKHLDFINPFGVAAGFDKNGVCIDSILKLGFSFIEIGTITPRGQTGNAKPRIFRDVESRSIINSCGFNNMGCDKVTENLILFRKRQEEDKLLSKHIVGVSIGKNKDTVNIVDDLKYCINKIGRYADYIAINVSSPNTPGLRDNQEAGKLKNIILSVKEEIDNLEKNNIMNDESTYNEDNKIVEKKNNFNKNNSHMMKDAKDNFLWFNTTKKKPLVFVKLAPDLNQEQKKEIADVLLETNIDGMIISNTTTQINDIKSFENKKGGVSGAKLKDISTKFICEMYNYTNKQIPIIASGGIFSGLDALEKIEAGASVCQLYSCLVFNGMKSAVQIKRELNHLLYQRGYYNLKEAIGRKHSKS
Outline: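 Truncated soluble recombinant enzyme expressed in E. coli. Triplicate points per inhibitor concentration; IC50 from fit to Vi = Vo/(1+[I]/IC50).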

Liver microsomes [4] = conditions: human, 1 µM
[5] = Half life in Swiss mouse at 50 mg/kg, po administered as single dose; type: ADME, organism-based; parameters: dose 50 mg/kg, route oral; conditions: in vivo
Outline: (§2)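 Nonfasted male Swiss outbred mice, 23-33 g, fed ad libitum. Single oral gavage as a suspension in 0.5% CMC, 0.5% benzyl alcohol, 0.4% Tween-80. One cardiac-puncture blood sample per mouse per time point. Plasma analysed by LC-MS/MS after acetonitrile precipitation, with diazepam as internal standard and a plasma calibration curve. PK parameters taken from mean concentration-time profiles.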

Mus musculus [6] = assay: Plasma concentration in Swiss mouse at 20 mg/kg, po administered as single dose; type: ADME, organism-based; parameters: dose 20 mg/kg, route oral; conditions: in vivo; outline: as §2
Plasmodium berghei [7] = assay: (§3) Antimalarial activity as reduced growth at day 5 in Plasmodium berghei NK65 infected BALB/c mice (Mus musculus) at 50 mg/kg peroral dose over 4 days; type: functional; parameters: scale not given: the % may be the effect or the level left; conditions: route oral
Outline: (§4)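 Female BALB/c mice, 8-10 weeks old, infected ip with 2 × 10^7 infected erythrocytes 24 h before the first dose; ≥0.1% parasitemia confirmed first. Dosing by oral gavage in 0.5% CMC/0.4% Tween-80/0.5% benzyl alcohol, once daily (n = 3) or twice daily (n = 5) on days 1-4, with vehicle controls. Parasitemia counted daily from Wright-Giemsa thin tail-blood smears; suppression reported on day 5.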

Mus musculus [8] = assay: Toxicity in Swiss mouse at 20 mg/kg, po administered as single dose; type: organism-based; parameters: dose 20 mg/kg, route oral; conditions: in vivo
Outline: (§5)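 Nonfasted male Swiss outbred mice, 23-33 g, given a single oral gavage dose suspended in 0.5% CMC/0.5% benzyl alcohol/0.4% Tween-80, then watched for adverse reactions over the plasma sampling period.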

[9] = Plasma concentration in Swiss mouse at 50 mg/kg, po administered as single dose for 16 hrs; type: ADME, organism-based; parameters: dose 50 mg/kg, route oral; outline: as §2
Mus musculus [10] = assay: Plasma concentration in Swiss mouse at 50 mg/kg, po administered as single dose; type: ADME, organism-based; parameters: dose 50 mg/kg, route oral; conditions: in vivo; outline: as §2
Mus musculus [11] = assay: Toxicity in Plasmodium berghei NK65 infected BALB/c mice (Mus musculus) at 50 mg/kg, perorally bid for 4 days measured on day 5 postinfection; type: organism-based; parameters: dose 50 mg/kg, route oral; conditions: in vivo, po, 96 h
Outline: (§6)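 P. berghei-infected female BALB/c mice dosed by oral gavage in 0.5% CMC/0.4% Tween-80/0.5% benzyl alcohol. Tail bleeds and body weighing done daily. Animals monitored for ill effects and euthanized when the no-drug controls lost 20% of their pre-infection body weight.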

Mus musculus [12] = assay: Toxicity in Plasmodium berghei NK65 infected BALB/c mice (Mus musculus) at 50 mg/kg, perorally qd for 4 days measured on day 5 postinfection; type: organism-based; parameters: dose 50 mg/kg, route oral; conditions: in vivo, po, 96 h; outline: as §6
Liver microsomes [13] = conditions: human, 1 µM; remark: listed apart in the source
Mus musculus [14] = assay: Toxicity in Swiss mouse at 50 mg/kg, po administered as single dose; type: organism-based; parameters: dose 50 mg/kg, route oral; conditions: in vivo; outline: as §5
Plasmodium berghei [15] = assay: as §3; type: functional; parameters: scale not given: the % may be the effect or the level left; conditions: route oral; outline: as §4; remark: listed apart in the source
Mus musculus [16] = assay: Toxicity in Plasmodium berghei NK65 infected BALB/c mice (Mus musculus) at 100 mg/kg, perorally administered every 4 hrs x 10 doses followed by every 6 hrs x 6 doses schedule; type: organism-based; parameters: dose 100 mg/kg, route oral; conditions: in vivo, po; outline: as §6
Plasmodium berghei [17] = assay: Antimalarial activity as reduced parasitaemia against Plasmodium berghei NK65 infected BALB/c mice (Mus musculus) at 100 mg/kg peroral dose at 10x4hrs then 6x6hrs; type: functional, organism-based; parameters: dose 100 mg/kg
Outline: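 Female BALB/c mice, 8-10 weeks old, infected ip with 2 × 10^7 infected erythrocytes 24 h before dosing; ≥0.1% parasitemia verified. Oral gavage in 0.5% CMC/0.4% Tween-80/0.5% benzyl alcohol every 4 h × 10 doses, then every 6 h × 6 doses (n = 6 per group), against vehicle controls. Parasitemia counted daily by light microscopy of Wright-Giemsa stained thin tail-blood smears.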

Plasmodium falciparum = assay: Antiplasmodial activity against Plasmodium falciparum 3D7 by [3H]hypoxanthine uptake; type: functional, organism-based
Outline: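 Proliferation of drug-treated infected erythrocytes measured by [3H]hypoxanthine uptake over a range of inhibitor concentrations, triplicate points per concentration. EC50 derived from a Hill-slope logistic fit.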

[18] = Plasma concentration in Swiss mouse at 50 mg/kg, po administered as single dose for 240 mins; type: ADME, organism-based; parameters: dose 50 mg/kg, route oral; conditions: read-out: C0; outline: as §2

Sequence of Dihydroorotate dehydrogenase (quinone), mitochondrial (Q02127 whole entry, the tested form may be a part): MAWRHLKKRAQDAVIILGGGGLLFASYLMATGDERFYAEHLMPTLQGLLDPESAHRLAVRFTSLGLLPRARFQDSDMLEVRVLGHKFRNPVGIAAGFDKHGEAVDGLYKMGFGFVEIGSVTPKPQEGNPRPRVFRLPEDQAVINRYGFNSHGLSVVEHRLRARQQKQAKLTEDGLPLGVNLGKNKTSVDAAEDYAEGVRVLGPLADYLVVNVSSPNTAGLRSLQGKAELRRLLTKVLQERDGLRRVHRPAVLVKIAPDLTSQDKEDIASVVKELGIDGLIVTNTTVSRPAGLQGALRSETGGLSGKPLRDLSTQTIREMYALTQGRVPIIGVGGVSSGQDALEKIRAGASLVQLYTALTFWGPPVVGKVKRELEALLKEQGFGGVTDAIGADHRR

Structure (SMILES) | pIC50 (Plasmodium berghei [2]) | pIC50 [3] | pEC50 (Plasmodium falciparum) | other results
Cc1cc(Nc2ccc(OC(F)(F)F)cc2)n2ncnc2n1 | 5.40 | 5.92 |  | pIC50 [1]: < 4.00
Cc1cc(Nc2c(F)cc(F)cc2F)n2ncnc2n1 | < 4.00 | < 4.00 |  | 
Cc1cc(Nc2ccc(C(F)(F)F)cc2)n2ncnc2n1 |  |  |  | t1/2 (Liver microsomes [4]): 3.83 h; half-life [5]: 3 h; concentration (Mus musculus [6]): 7900 nM; Activity (Plasmodium berghei [7]): 95%; Activity (Mus musculus [8]): Non-toxic; concentration at 16 h [9]: 1000 nM; concentration (Mus musculus [10]): 27600 nM; Activity (Mus musculus [11]): Non-toxic; Activity (Mus musculus [12]): Non-toxic; CL (Liver microsomes [13]): 7.5 µL/min/mg; Activity (Mus musculus [14]): Non-toxic; Activity (Plasmodium berghei [15]): 71%
Cc1cc(Nc2ccc3ccccc3c2)n2ncnc2n1 |  |  |  | Activity (Mus musculus [16]): Non-toxic; t1/2 (Liver microsomes [4]): 0.3 h; concentration (Mus musculus [10]): 2000 nM; CL (Liver microsomes [13]): 96 µL/min/mg; Activity (Plasmodium berghei [17]): inactive
Cc1cc(Nc2c(F)c(F)cc(F)c2F)n2ncnc2n1 | < 4.00 | < 4.00 | < 4.30 | 
Cc1cc(Nc2ccc3cc4ccccc4cc3c2)n2ncnc2n1 |  |  |  | Activity (Mus musculus [16]): Non-toxic; t1/2 (Liver microsomes [4]): 0.717 h; concentration (Mus musculus [10]): 2000 nM; CL (Liver microsomes [13]): 37 µL/min/mg; Activity (Plasmodium berghei [17]): inactive; concentration at 4 h [18]: 1000 nM
Cc1cc(Nc2ccc(C)c(C(F)(F)F)c2)n2ncnc2n1 | 5.14 | 5.81 |  | pIC50 [1]: < 4.00
Cc1cc(Nc2cc(F)ccc2F)n2ncnc2n1 | < 4.00 | < 4.30 | < 4.30 | 
Cc1cc(Nc2ccc(F)c(F)c2)n2ncnc2n1 | 5.00 | 5.10 | < 4.30 | 
Cc1cc(Nc2ccc(Cc3ccccc3)cc2)n2ncnc2n1 | < 4.00 | 5.66 | 5.30 | 
Cc1cc(Nc2c(F)cccc2F)n2ncnc2n1 | < 4.00 | < 4.00 | < 4.30 | 
Cc1cc(Nc2ccc(Cl)c(C(F)(F)F)c2)n2ncnc2n1 | 5.62 | 6.10 | < 5.30 | pIC50 [1]: < 4.00; t1/2 (Liver microsomes [4]): 2.17 h; CL (Liver microsomes [13]): 13 µL/min/mg
Cc1cc(Nc2cccc(Cl)c2)n2ncnc2n1 |  | 5.85 |  | t1/2 (Liver microsomes [4]): 0.75 h; CL (Liver microsomes [13]): 38 µL/min/mg
Cc1cc(Nc2ccc(C#N)c(C(F)(F)F)c2)n2ncnc2n1 | 4.96 | 5.31 | 5.06 | t1/2 (Liver microsomes [4]): 4.67 h; CL (Liver microsomes [13]): 6.2 µL/min/mg
Cc1cc(Nc2ccc(F)c(F)c2F)n2ncnc2n1 | < 4.00 | 4.54 | < 4.30 | 
Cc1cc(Nc2ccc([N+](=O)[O-])cc2)n2ncnc2n1 | 5.43 | 5.37 |  | 
Cc1cc(Nc2cc(F)cc(F)c2)n2ncnc2n1 | 4.68 | 5.03 |  | 
Cc1cc(Nc2ccccc2C(F)(F)F)n2ncnc2n1 | < 4.00 | < 4.00 |  | 
Cc1cc(Nc2ccccc2C)n2ncnc2n1 | < 4.00 | < 4.00 | < 4.30 | 
Cc1cc(Nc2cc(F)c(F)cc2F)n2ncnc2n1 | < 4.00 | 4.77 | < 4.30 | 
Cc1cc(Nc2cccc(F)c2)n2ncnc2n1 | < 4.00 | 5.04 | 4.47 | t1/2 (Liver microsomes [4]): 1.62 h; CL (Liver microsomes [13]): 18 µL/min/mg

Structure (SMILES) | pIC50 (Plasmodium berghei [2]) | pIC50 [3] | pEC50 (Plasmodium falciparum) | other results
Cc1cc(Nc2ccc(F)c(C)c2)n2ncnc2n1 | 4.68 | 5.34 | 5.06 | 
Cc1cc(Nc2ccccc2Cl)n2ncnc2n1 | < 4.00 | < 4.00 | 4.52 | 
Cc1cc(Nc2ccc(OC(F)F)cc2)n2ncnc2n1 | 4.60 | 5.55 | 5.09 | 
Cc1cc(Nc2c(F)c(F)c(F)c(F)c2F)n2ncnc2n1 | < 4.00 | < 4.00 | < 4.30 | 
Cc1cc(Nc2ccc(C)c(C)c2)n2ncnc2n1 | 5.40 | 6.46 |  | pIC50 [1]: < 4.00; t1/2 (Liver microsomes [4]): 0.383 h; CL (Liver microsomes [13]): 77 µL/min/mg
Cc1cc(Nc2ccc(C)c(F)c2)n2ncnc2n1 | 5.49 | 6.07 | 5.44 | pIC50 [1]: < 4.00; t1/2 (Liver microsomes [4]): 0.6 h; CL (Liver microsomes [13]): 49 µL/min/mg
Cc1cc(Nc2ccc(Br)cc2)n2ncnc2n1 | 5.89 | 6.11 | 5.38 | pIC50 [1]: < 4.00
Cc1cc(Nc2ccc(F)cc2)n2ncnc2n1 | < 4.00 | 4.72 | 4.30 | 
Cc1ccc(Nc2cc(C)nc3ncnn23)c(F)c1 | < 4.00 | 4.57 | 4.46 | 
Cc1cc(Nc2ccccc2C#N)n2ncnc2n1 | < 4.00 | < 4.00 | 4.60 | 
Cc1cc(Nc2ccc(C(F)(F)F)c(F)c2)n2ncnc2n1 | 6.59 | 7.11 | 5.89 | pIC50 [1]: < 4.00; t1/2 (Liver microsomes [4]): 6 h; CL (Liver microsomes [13]): 4.8 µL/min/mg
Cc1cc(Nc2ccccc2F)n2ncnc2n1 | < 4.00 | < 4.00 | < 4.30 | 
Cc1ccc(Nc2cc(C)nc3ncnn23)cc1 | 4.80 | 5.38 | 5.19 | 
Cc1cccc(Nc2cc(C)nc3ncnn23)c1 | < 4.00 | 5.31 | 4.43 | 
COc1ccc(Nc2cc(C)nc3ncnn23)cc1 | < 4.30 | 5.34 | 4.85 | 
Cc1cc(Nc2cccc(C(F)(F)F)c2)n2ncnc2n1 | 4.26 | 4.85 | 4.72 | t1/2 (Liver microsomes [4]): 1 h; CL (Liver microsomes [13]): 29 µL/min/mg
Cc1cc(Nc2cc(C(F)(F)F)cc(C(F)(F)F)c2)n2ncnc2n1 | < 4.00 | < 4.00 | < 5.30 | 
Cc1cc(Nc2cccc(F)c2F)n2ncnc2n1 | < 4.00 | 4.41 |  | 
Cc1cc(Nc2ccc(-c3ccccc3)cc2)n2ncnc2n1 |  | 5.28 | < 4.30 | 
Cc1cc(Nc2ccc(Cl)cc2)n2ncnc2n1 | 5.24 | 5.80 | 4.92 | pIC50 [1]: < 4.00
Cc1cc(Nc2ccc(Br)c(C(F)(F)F)c2)n2ncnc2n1 | 5.82 | 6.35 | 5.59 | pIC50 [1]: < 4.00; t1/2 (Liver microsomes [4]): 2.17 h; CL (Liver microsomes [13]): 14 µL/min/mg

Source: ChEMBL document CHEMBL1153392, “Identification of a metabolically stable triazolopyrimidine-based dihydroorotate dehydrogenase inhibitor with antimalarial activity in mice” (J Med Chem, 2009)
